Publication PMC3645320 (Biochimica et biophysica acta, 2011)
Read-outs that look alike come from different tables or passages of the source.

How the values were obtained:
[1] = target: T1, L99A human recombinant thrombin (Homo sapiens, UniProt P00734, L459A); assay: HPLC-based kinetic assay of FXIII; type: biochemical; conditions: L99A thrombin relative to WT thrombin
[2] = target: W60dA human recombinant thrombin (Homo sapiens, UniProt P00734, W413A); assay: HPLC-based kinetic assay of FXIII; type: biochemical; conditions: W60dA thrombin relative to WT thrombin
[3] = target: T2, W215A human recombinant thrombin (Homo sapiens, UniProt P00734, W590A); assay: HPLC-based kinetic assay of FXIII; type: biochemical; conditions: W215A thrombin relative to WT thrombin
[4] = target: T3, E217A human recombinant thrombin (Homo sapiens, UniProt P00734, E592A); assay: HPLC-based kinetic assay of FXIII; type: biochemical; conditions: E217A thrombin relative to WT thrombin
Procedure, shortened: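 Recombinant human E217A thrombin (over 90% active by hirudin titration) at 33.6 or 78.4 nM depending on peptide, acting on acetylated/amidated FXIII (28–41) segment peptides at 100–3000 μM. Conditions: 50 mM H3PO4, 100 mM NaCl, 0.1% PEG, pH 7.4, 25 °C. Timed aliquots quenched in 12.5% H3PO4. FXIII (28–37) product measured by RP-HPLC against a calibration curve.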

[5] = target: T3, E217A human recombinant thrombin; conditions: E217A thrombin relative to WT thrombin; ref [37]; cited from earlier work
[6] = target: Y60aA human recombinant thrombin (Homo sapiens, UniProt P00734, Y410A); assay: HPLC-based kinetic assay of FXIII; type: biochemical; conditions: Y60aA thrombin relative to WT thrombin
[7] = target: T2, W215A human recombinant thrombin; conditions: W215A thrombin relative to WT thrombin; ref [37]; cited from earlier work
[8] = target: T1, L99A human recombinant thrombin; conditions: ref [37], cited from earlier work

Substance: Ac-TVELQGFVPRGVNL-NH2 [FXIII (28–41) V34F AP]
- decrease in kcat [1]: 2 fold
- Km (in words) [2]: comparable to that of WT thrombin
- decrease in kcat [2]: 4 fold
- decrease in kcat [3]: 3 fold
- decrease in kcat/Km [3]: 3 fold
- loss in kcat [4]: 2 fold

Substance: Ac-TVELQGLVPRGVNL-amide (Ac-TVELQGLVPRGVNL-NH2) [FXIII (28–41) V34L AP]
- decrease in kcat [5]: ≤ 2 fold
- increase in Km [5]: 3–4 fold
- increase in Km [6]: 2 fold

Substance: Ac-TVELQGPVPRGVNL-NH2 [FXIII (28–41) V34P AP]
- decrease in kcat [2]: 1.3 fold
- decrease in kcat [3]: 2 fold

Substance: Ac-TVELQGVVPRGVNL-NH2 [FXIII (28–41) V34 AP]
- decrease in kcat/Km [7]: 4 fold
- decrease in kcat [2]: 3 fold
- decrease in kcat [5]: ≤ 2 fold
- increase in Km [5]: 3–4 fold
- decrease in kcat ([8]; L99A thrombin relative to WT thrombin): 3 fold
- Km and kcat (in words) ([8]; L99A thrombin, relative to WT thrombin or across the V34X series): highest Km values of the IIa L99A series
- increase in Km [6]: 2 fold
